The values below come from ChEMBL document CHEMBL1142204, “Cathepsin A is the major hydrolase catalyzing the intracellular hydrolysis of the antiretroviral nucleotide phosphonoamidate prodrugs GS-7340 and GS-9131” (Antimicrob Agents Chemother, 2007).

Test [1] is filed under the species Homo sapiens. Nature of the test: Activity of crude extract human PBMCs prodrug hydrolase from leukopheresis patient.
For test [2], the species on record is Homo sapiens. In words: Activity of human PBMCs prodrug hydrolase from leukopheresis patient in Q15 pool.
Test [3] is filed under the species Homo sapiens. Nature of the test: Activity of human PBMCs prodrug hydrolase from leukopheresis patient in BS-HIC pool.
Test [4] deals with T1, Lysosomal protective protein (Homo sapiens) (UniProt P10619).
T1 sequence (whole entry): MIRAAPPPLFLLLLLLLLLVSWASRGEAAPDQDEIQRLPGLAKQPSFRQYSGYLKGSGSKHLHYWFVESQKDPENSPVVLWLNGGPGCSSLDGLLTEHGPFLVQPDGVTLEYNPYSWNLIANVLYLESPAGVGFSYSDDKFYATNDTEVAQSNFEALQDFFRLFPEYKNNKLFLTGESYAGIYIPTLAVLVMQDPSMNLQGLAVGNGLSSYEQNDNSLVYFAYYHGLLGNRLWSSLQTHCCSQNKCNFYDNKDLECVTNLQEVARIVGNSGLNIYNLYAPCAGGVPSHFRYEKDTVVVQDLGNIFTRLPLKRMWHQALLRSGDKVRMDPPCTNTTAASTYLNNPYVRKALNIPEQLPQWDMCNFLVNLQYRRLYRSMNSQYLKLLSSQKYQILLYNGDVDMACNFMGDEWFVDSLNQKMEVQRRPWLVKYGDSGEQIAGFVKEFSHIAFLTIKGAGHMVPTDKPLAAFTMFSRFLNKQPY
In words: Activity of purified human PBMCs Cat A from leukopheresis patient in Con A pool. The essentials: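 Hydrolase purified from fresh human leukopheresis PBMCs (NP-40 extract; Source Q15, butyl Sepharose HIC, then ConA chromatography). Protein by Bradford; specific activity (pmol/min/μg) corrected for estimated 29-kDa catalytic subunit fraction.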

For `CC(C)OC(=O)[C@H](C)N[P@](=O)(CO[C@H](C)Cn1cnc2c(N)ncnc21)Oc1ccccc1`, the Activity worked out at 16 pmol/min/µg in the test filed under Homo sapiens [1], 112 pmol/min/µg in the test filed under Homo sapiens [2], 730 pmol/min/µg in the test listed under Homo sapiens [3] and 35000 pmol/min/µg in test [4].
